Reference: ChEMBL document CHEMBL2163200, “Synthesis, biological evaluation, and structure-activity relationships of novel substituted N-phenyl ureidobenzenesulfonate derivatives blocking cell cycle progression in S-phase and inducing DNA double-strand breaks” (J Med Chem, 2012)
Calls of active or inactive are those of the source. The calls are words filed in the database; no cut-off is given here.

Key:
Jurkat [1] = assay: Cell cycle arrest in human Jurkat E6-1 cells assessed as accumulation at G2/M phase at 7.5 uM after 24 hrs by FACS flow cytometry; format: functional
In short: (§1)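 Jurkat E6 cells grown in RPMI 1640 with 10% FBS at 37 °C, 5% CO2. Compounds were serially diluted in medium starting 50% above the M21 IC50. 4.0 × 10^5 cells were exposed for 24 h, then washed and spiked with chicken red blood cells as internal standard. Cells were fixed in ice-cold ethanol, stained with 1 μg/mL DAPI on ice for 1 h, and phase distribution was read by flow cytometry. The control was 0.5% DMSO.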

M21 [2] = assay: Cytotoxicity against human M21 cells after 48 hrs by SRB assay; format: functional, cell-based; details: M21, 48 h
In short: (§2)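 NCI sulforhodamine B protocol. Cells were grown in high-glucose DMEM with 5% FBS and seeded per well at 4 × 10^3 (HT-29), 3.5 × 10^3 (M21) or 3 × 10^3 (MCF-7), then allowed 24 h to attach. Serial dilutions from 200 μM to 780 nM final were applied in DMSO <0.5% for 48 h. Cells were fixed with cold TCA (10% final) and stained with SRB, with absorbance read at 530–568 nm. Growth inhibition was computed against day-0 plates, giving the 50% inhibitory concentration. At least two experiments in triplicate, CV <10%.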

HT-29 = assay: Cytotoxicity against human HT-29 cells after 48 hrs by SRB assay; format: functional, cell-based; details: HT-29, 48 h; in short: as §2
MCF7 = assay: Cytotoxicity against human MCF7 cells after 48 hrs by SRB assay; format: functional, cell-based; details: MCF7, 48 h; in short: as §2
Jurkat [3] = assay: Cell cycle arrest in human Jurkat E6-1 cells assessed as accumulation at G0/G1 phase at 7.5 uM after 24 hrs by FACS flow cytometry; format: functional
In short: (§3)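 Jurkat E6 cells cultured in RPMI 1640 with 10% FBS at 37 °C, 5% CO2. Compounds serially diluted in medium, starting 50% above the M21 IC50. 4.0 × 10^5 cells were exposed for 24 h. Cells were washed with PBS, chicken red blood cells added as internal standard, and fixed in ice-cold EtOH. After 1 h on ice in PBS with 1 μg/mL DAPI, phase distribution was read by flow cytometry. DMSO-treated cells served as control.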

Jurkat [4] = assay: Cell cycle arrest in human Jurkat E6-1 cells assessed as accumulation at S phase at 7.5 uM after 24 hrs by FACS flow cytometry; format: functional
In short: (§4)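 Jurkat E6 T-lymphoblasts in RPMI 1640 with 10% FBS, 37 °C, 5% CO2. […] Chicken red blood cells were added as internal standard. Cells were fixed in ice-cold EtOH and stained with 1 μg/mL DAPI on ice for 1 h before flow cytometry of phase distribution. Vehicle control was 0.5% DMSO.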

Jurkat [5] = assay: Cell cycle arrest in human Jurkat E6-1 cells assessed as accumulation at G2/M phase at 4.8 uM after 24 hrs by FACS flow cytometry; format: functional; in short: as §1
Jurkat [6] = assay: Cell cycle arrest in human Jurkat E6-1 cells assessed as accumulation at G0/G1 phase at 4.8 uM after 24 hrs by FACS flow cytometry; format: functional; in short: as §3
Jurkat [7] = assay: Cell cycle arrest in human Jurkat E6-1 cells assessed as accumulation at S phase at 4.8 uM after 24 hrs by FACS flow cytometry; format: functional; in short: as §4
Jurkat [8] = assay: Cell cycle arrest in human Jurkat E6-1 cells assessed as accumulation at S phase at 64 uM after 24 hrs by FACS flow cytometry; format: functional; in short: as §4
Jurkat [9] = assay: Cell cycle arrest in human Jurkat E6-1 cells assessed as accumulation at G2/M phase at 64 uM after 24 hrs by FACS flow cytometry; format: functional; in short: as §1
Jurkat [10] = assay: Cell cycle arrest in human Jurkat E6-1 cells assessed as accumulation at G0/G1 phase at 64 uM after 24 hrs by FACS flow cytometry; format: functional; in short: as §3
Jurkat [11] = assay: Cell cycle arrest in human Jurkat E6-1 cells assessed as accumulation at G0/G1 phase at 10 uM after 24 hrs by FACS flow cytometry; format: functional; in short: as §3
Jurkat [12] = assay: Cell cycle arrest in human Jurkat E6-1 cells assessed as accumulation at G2/M phase at 10 uM after 24 hrs by FACS flow cytometry; format: functional; in short: as §3
Jurkat [13] = assay: Cell cycle arrest in human Jurkat E6-1 cells assessed as accumulation at S phase at 10 uM after 24 hrs by FACS flow cytometry; format: functional; in short: as §1
Jurkat [14] = assay: Cell cycle arrest in human Jurkat E6-1 cells assessed as accumulation at S phase at 24 uM after 24 hrs by FACS flow cytometry; format: functional; in short: as §1
Jurkat [15] = assay: Cell cycle arrest in human Jurkat E6-1 cells assessed as accumulation at G2/M phase at 24 uM after 24 hrs by FACS flow cytometry; format: functional; in short: as §1
Jurkat [16] = assay: Cell cycle arrest in human Jurkat E6-1 cells assessed as accumulation at G0/G1 phase at 24 uM after 24 hrs by FACS flow cytometry; format: functional; in short: as §3
Jurkat [17] = assay: Cell cycle arrest in human Jurkat E6-1 cells assessed as accumulation at G2/M phase at 1.2 uM after 24 hrs by FACS flow cytometry; format: functional; in short: as §3
[18] = Toxicity in fertilized chicken embryo assessed as mortality rate at 10 ug per egg, iv administered on day 11 measured on day 17 CAM assay; format: organism-based, Gallus gallus; details: in vivo, read-out: Activity
In short: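 Fertilized chicken eggs grafted on the CAM with HT-1080 cells (3.5 × 105/egg) received a 100 μL intravenous injection under the CAM on day 11. The drug was diluted in Cremophor EL/99% ethanol/PBS (1/1/14 v/v). Groups held 10–12 eggs and were incubated until day 17, when dead embryos and signs of toxicity were counted per group.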

HT-1080 = assay: Antitumor activity against human HT1080 cells xenografted in chicken chorioallantoic membrane assessed as inhibition of tumor growth at 10 ug per egg, iv administered on day 11 measured on day 17 by CAM assay; format: functional
In short: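 HT-1080 fibrosarcoma cells (3.5 × 105/egg) were applied onto freshly exposed CAM of fertilized chicken eggs. On day 11, drug from a DMSO stock was diluted in Cremophor EL/99% ethanol/PBS (1/1/14 v/v) and 100 μL was injected into a vein under the CAM. Groups of 10–12 eggs were kept to day 17, embryos were euthanized at 4 °C for ≥4 h, and tumor wet weight was recorded.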

M21 [19] = assay: Induction of DNA damage response in human M21 cells assessed as phosphorylation of H2AX into gammaH2AX at IC50 after 24 hrs by DAPI staining-based immunofluorescence assay; format: functional, cell-based
In short: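 M21 cells (1 × 10^5) on fibronectin-coated coverslips, grown 24 h, then exposed to agent for 24 h at 37 °C; 0.5% DMSO control. Fixed with 3.7% formaldehyde and permeabilized with 0.1% saponin/3% BSA. Probed with mouse anti-H2AX pS139 antibody for 2 h at room temperature. Nuclei counterstained with DAPI; nuclear γH2AX foci viewed by epifluorescence microscopy.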

Jurkat [20] = assay: Cell cycle arrest in human Jurkat E6-1 cells assessed as accumulation at S phase at 1.2 uM after 24 hrs by FACS flow cytometry; format: functional; in short: as §1
Jurkat [21] = assay: Cell cycle arrest in human Jurkat E6-1 cells assessed as accumulation at G0/G1 phase at 1.2 uM after 24 hrs by FACS flow cytometry; format: functional; in short: as §3
Jurkat [22] = assay: Cell cycle arrest in human Jurkat E6-1 cells assessed as accumulation at G0/G1 phase at 17 uM after 24 hrs by FACS flow cytometry; format: functional; in short: as §3
Jurkat [23] = assay: Cell cycle arrest in human Jurkat E6-1 cells assessed as accumulation at S phase at 17 uM after 24 hrs by FACS flow cytometry; format: functional; in short: as §1
Jurkat [24] = assay: Cell cycle arrest in human Jurkat E6-1 cells assessed as accumulation at G2/M phase at 17 uM after 24 hrs by FACS flow cytometry; format: functional; in short: as §1

O=C(NCCCl)Nc1cccc(S(=O)(=O)Oc2ccc(O)cc2)c1
Activity (Jurkat [1]): 22%
IC50 (M21 [2]): 73 µM
IC50 (HT-29): 120 µM
IC50 (MCF7): 87 µM
Activity (Jurkat [3]): 24%
Activity (Jurkat [4]): 54%

Cc1cccc(OS(=O)(=O)c2ccc(NC(=O)NCCCl)cc2)c1
Activity (Jurkat [5]): 13%
Activity (Jurkat [6]): 35%
Activity (Jurkat [7]): 52%
IC50 (M21 [2]): 7.2 µM
IC50 (HT-29): 11 µM
IC50 (MCF7): 17 µM

CCc1ccccc1NS(=O)(=O)c1cccc(NC(=O)NCCCl)c1
Activity (Jurkat [8]): 42%
IC50 (M21 [2]): 65 µM
IC50 (HT-29): 48 µM
Activity (Jurkat [9]): 12%
Activity (Jurkat [10]): 46%
IC50 (MCF7): 46 µM

CCCc1ccccc1NS(=O)(=O)c1cccc(NC(=O)NCCCl)c1
Activity (Jurkat [11]): 42%
IC50 (M21 [2]): 17 µM
IC50 (HT-29): 15 µM
Activity (Jurkat [12]): 19%
IC50 (MCF7): 16 µM
Activity (Jurkat [13]): 39%

Cc1ccccc1OS(=O)(=O)c1cccc(NC(=O)NCCCl)c1
Activity (Jurkat [14]): 44%
IC50 (M21 [2]): 40 µM
IC50 (HT-29): 33 µM
Activity (Jurkat [15]): 11%
Activity (Jurkat [16]): 45%

Cc1ccccc1OS(=O)(=O)c1ccc(NC(=O)NCCCl)cc1
Activity (Jurkat [17]): 7%
mortality at 6 days [18]: 15%
IC50 (M21 [2]): 2.8 µM
TGI (HT-1080): 60%
IC50 (HT-29): 4.7 µM
Activity (M21 [19]): Active
IC50 (MCF7): 4.8 µM
Activity (Jurkat [20]): 71%
Activity (Jurkat [21]): 22%

COc1ccc(OS(=O)(=O)c2ccc(NC(=O)NCCCl)cc2)cc1
Activity (Jurkat [22]): 43%
Activity (Jurkat [23]): 42%
IC50 (M21 [2]): 18 µM
IC50 (MCF7): 27 µM
Activity (Jurkat [24]): 15%
